Reference: ChEMBL document CHEMBL1122328, “Hypolipidemic activity of phthalimide derivatives. 2. N-phenylphthalimide and derivatives” (1983)

What was measured:
Mus musculus [1] = test: In vitro effect on CF1 male mouse on acyltransferase after 16 days at a dose of 40 (mg/kg)/day; type: functional
Method in brief: (§1)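 In vivo enzyme study. CF₁ male mice were dosed ip for 16 days in 1% CMC, and liver was homogenised to 10% in 0.25 M sucrose with 0.001 M EDTA. Enzymes assayed: acetyl-CoA synthetase as hydroxamate at 540 nm after 30 min at 37 °C; HMG CoA reductase with [1-¹⁴C]acetate in 9000g supernatant for 60 min at 37 °C; fatty acid synthetase with [2-¹⁴C]malonyl-CoA; acyltransferase with [³H]glycerol 3-phosphate and microsomes for 10 min; phosphatidate phosphohydrolase as released phosphate at 820 nm after 30 min. N = 6; reported as % control.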

Mus musculus [2] = test: Effect on Serum triglyceride levels on CF1 male mice at a dose of 20 (mg/kg)/day after 14 days; type: functional
Method in brief: (§2)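 CF1 male mice (~25 g), drug suspended in 1% carboxymethylcellulose in water, given ip daily for 16 days; n = 6; vehicle control. Tail-vein blood on days 9 and 16, serum cholesterol by modified Liebermann–Burchard reaction; day-14 serum triglyceride by commercial kit; expressed as % control.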

Mus musculus [3] = test: In vitro effect on CF1 male mouse on Fatty acid synthetase after 16 days at a dose of 10 (mg/kg)/day; type: functional; method in brief: as §1
Rattus norvegicus [4] = test: Effect on high density Phospholipids Holtzman rats after 14 days administration; type: functional
Method in brief: (§3)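 Holtzman male rats (~400 g) given drug at 20 (mg/kg)/day for 14 days; on day 14 blood taken from the abdominal aorta and serum separated by centrifugation at 3500 rpm; lipid and protein content of the lipoprotein fractions measured.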

Rattus norvegicus [5] = test: Effect on Serum cholesterol levels on Holtzman rats at a dose of 30 (mg/kg)/day after 9 days; type: functional
Method in brief: (§4)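 Holtzman male rats (~200 g) dosed orally by intubation needle daily for 16 days, drug suspended in 1% carboxymethylcellulose; n = 6; vehicle control. Tail-vein serum cholesterol on days 9 and 16 by modified Liebermann–Burchard reaction; day-14 serum triglyceride by commercial kit; % control.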

Rattus norvegicus [6] = test: Effect on high density Protein Holtzman rats after 14 days administration; type: functional; method in brief: as §3
Mus musculus [7] = test: In vitro effect on CF1 male mouse on HMGCoA reductase after 16 days at a dose of 60 (mg/kg)/day; type: functional; method in brief: as §1
Mus musculus [8] = test: Effect on cholesterol from CF1 male mice after 16 days at a dose of 60 (mg/kg/day); type: functional
Method in brief: (§5)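 CF1 male mice dosed ip for 16 days at 10–60 (mg/kg)/day; liver taken and 10% homogenate made in 0.25 M sucrose + 0.001 M EDTA; aliquot extracted by Folch and Bligh–Dyer methods, mg lipid weighed, cholesterol measured by Liebermann–Burchard method; n = 6; % of 1% CMC control.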

Rattus norvegicus [9] = test: Effect on very low density cholesterol Holtzman rats after 14 days administration; type: functional
Method in brief: (§6)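 Holtzman male rats (~400 g) received drug at 20 (mg/kg)/day for 14 days. On day 14, blood was collected from the abdominal aorta and serum was separated by centrifugation at 3500 rpm. Lipid content of the lipoprotein fractions was then determined.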

Mus musculus [10] = test: Effect on phospholipids from CF1 male mice after 16 days at a dose of 40 (mg/kg/day); type: functional
Method in brief: (§7)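 Dosing was ip in CF₁ male mice (~25 g) for 16 days, with compound suspended in 1% carboxymethylcellulose. Liver was then taken and homogenised to 10% in 0.25 M sucrose with 0.001 M EDTA. Lipid was extracted from a 2 mL aliquot by the Folch and Bligh–Dyer methods and total mg of lipid was weighed. Cholesterol (Liebermann–Burchard), triglycerides (kit), neutral lipids and phospholipids were then measured; N = 6; reported as % of vehicle control.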

Mus musculus [11] = test: Effect on mg of lipid from CF1 male mice after 16 days at a dose of 60 (mg/kg/day); type: functional; method in brief: as §7
Rattus norvegicus [12] = test: Effect on cholesterol chylomicrons Holtzman rats after 14 days administration; type: functional; method in brief: as §3
Mus musculus [13] = test: Effect on mg of lipid from CF1 male mice after 16 days at a dose of 40 (mg/kg/day); type: functional; method in brief: as §5
Mus musculus [14] = test: Effect on Serum cholesterol levels on CF1 male mice at a dose of 20 (mg/kg)/day after 9 days; type: functional; method in brief: as §2
Mus musculus [15] = test: Effect on Serum triglceride levels on Hyperlipidemic induced mice After 14 days dosing.; type: functional
Method in brief: (§8)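 Mice fed atherogenic diet for 2 weeks to raise serum lipids, then given drug at 20 (mg/kg)/day ip for a further 2 weeks; serum cholesterol and triglyceride measured after the diet and after 14 days dosing; n = 6; compared with 1% CMC and diet-only controls; % control.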

Mus musculus [16] = test: In vivo effect on CF1 male mouse on Lipid content after 16 days at a dose of 40 (mg/kg)/day
Rattus norvegicus [17] = test: Effect on very low density Protein Holtzman rats after 14 days administration; type: functional; method in brief: as §6
Mus musculus [18] = test: Effect on Serum triglceride levels on CF1 male mice at a dose of 50 (mg/kg)/day after 14 days; type: functional; method in brief: as §2
Mus musculus [19] = test: Effect on triglycerides from CF1 male mice after 16 days at a dose of 10 (mg/kg/day); type: functional; method in brief: as §7
Rattus norvegicus [20] = test: Effect on high density cholesterol Holtzman rats after 14 days administration; type: functional; method in brief: as §3
Rattus norvegicus [21] = test: Effect on very low density neutral lipids Holtzman rats after 14 days administration; type: functional; method in brief: as §6
Mus musculus [22] = test: Effect on Serum cholesterol levels on CF1 male mice at a dose of 25 (mg/kg)/day after 16 days; type: functional; method in brief: as §2
Mus musculus [23] = test: In vitro effect on CF1 male mouse on acyltransferase after 16 days at a dose of 20 (mg/kg)/day; type: functional; method in brief: as §1
Rattus norvegicus [24] = test: Effect on Chylomicrons of Triglycerides Holtzman rats after 14 days administration; type: functional; method in brief: as §3
Rattus norvegicus [25] = test: Effect on neutral lipids Holtzman rats after 14 days administration; type: functional
Mus musculus [26] = test: Effect on Serum cholesterol levels on CF1 male mice at a dose of 50 (mg/kg)/day after 9 days; type: functional; method in brief: as §2
Mus musculus [27] = test: Effect on Serum cholesterol levels on CF1 male mice at a dose of 12.5 (mg/kg)/day after 16 days; type: functional; method in brief: as §2
Rattus norvegicus [28] = test: Effect on Serum cholesterol levels on Holtzman rats at a dose of 10 (mg/kg)/day after 16 days; type: functional; method in brief: as §4
Mus musculus [29] = test: Effect on mg of lipid from CF1 male mice after 16 days at a dose of 10 (mg/kg/day); type: functional; method in brief: as §5
Mus musculus [30] = species: Mus musculus; test: Effect on Serum cholesterol levels on Hyperlipidemic induced mice After 2-week diet; type: functional; method in brief: as §8
Mus musculus [31] = test: In vitro effect on CF1 male mouse on Lipid content after 16 days at a dose of 60 (mg/kg)/day; type: functional
Rattus norvegicus [32] = test: Effect on Serum triglceride levels on Holtzman rats at a dose of 20 (mg/kg)/day after 14 days; type: functional; method in brief: as §4
Mus musculus [33] = species: Mus musculus; test: In vitro effect on CF1 male mouse on acyltransferase; type: functional
Mus musculus [34] = test: Effect on triglycerides from CF1 male mice after 16 days at a dose of 20 (mg/kg/day); type: functional; method in brief: as §7
Mus musculus [35] = test: Effect on Serum cholesterol levels on CF1 male mice at a dose of 100 (mg/kg)/day after 9 days; type: functional; method in brief: as §2
Mus musculus [36] = test: Effect on mg of lipid from CF1 male mice after 16 days at a dose of 20 (mg/kg/day); type: functional; method in brief: as §5
Mus musculus [37] = test: In vitro effect on CF1 male mouse on acyltransferase after 16 days at a dose of 10 (mg/kg)/day; type: functional; method in brief: as §1

CC(=O)c1ccccc1N1C(=O)c2ccccc2C1=O
Control (Mus musculus [1]): 43%
Control (Mus musculus [2]): 56%
Control (Mus musculus [3]): 106%
Control (Rattus norvegicus [4]): 446%
Control (Rattus norvegicus [5]): 76%
Control (Rattus norvegicus [6]): 80%
Control (Mus musculus [7]): 94%
Control (Mus musculus [8]): 82%
Control (Rattus norvegicus [9]): 85%
Control (Mus musculus [10]): 143%
Control (Mus musculus [11]): 80%
Control (Rattus norvegicus [12]): 64%
Control (Mus musculus [13]): 80%
Control (Mus musculus [14]): 89%
Control (Mus musculus [15]): 86%
Control (Mus musculus [16]): 80%
Control (Rattus norvegicus [17]): 66%
Control (Mus musculus [18]): 53%
Control (Mus musculus [19]): 46%
Control (Rattus norvegicus [20]): 52%
Control (Rattus norvegicus [21]): 81%
Control (Mus musculus [22]): 38%
Control (Mus musculus [23]): 41%
Control (Rattus norvegicus [24]): 41%
Control (Rattus norvegicus [25]): 55%
Control (Mus musculus [26]): 68%
Control (Mus musculus [27]): 43%
Control (Rattus norvegicus [28]): 54%
Control (Mus musculus [29]): 84%
Control (Mus musculus [30]): 289%
Control (Mus musculus [31]): 80%
Control (Rattus norvegicus [32]): 61%
Control (Mus musculus [33]): 54%
Control (Mus musculus [34]): 91%
Control (Mus musculus [35]): 42%
Control (Mus musculus [36]): 85%
Control (Mus musculus [37]): 35%
